How the values were obtained:
[1] = target: G protein-coupled receptor GPR35 (Rattus norvegicus) (UniProt Q33BM1); assay: Agonist activity at rat GPR35 expressed in CHO cells assessed as induction of beta-arrestin recruitment at 10 uM after 90 mins by beta-galactosidase reporter gene assay; assay type: cell-based
Summary of the method: (§1)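 Rat GPR35 expressed by transfecting a parental CHO β-arrestin-EA line; cells seeded at 20000/well the day before. Compounds (final DMSO ≤1%) were incubated 90 min, followed by detection reagent and a luminescence read after 60 min.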

[2] = target: G-protein coupled receptor 35 (Mus musculus) (UniProt Q9ES90); assay: Agonist activity at mouse GPR35 expressed in CHO cells assessed as induction of beta-arrestin recruitment at 10 uM after 90 mins by beta-galactosidase reporter gene assay; assay type: cell-based
Summary of the method: (§2)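 Mouse GPR35 introduced by transfection into a CHO β-arrestin-EA line; 20000 cells/well plated the day prior. After 90 min of compound exposure (final DMSO ≤1%), detection reagent was added and luminescence read after 60 min.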

[3] = target: T1, G-protein coupled receptor 35 (Homo sapiens, UniProt Q9HC97); assay: Agonist activity at human GPR35 expressed in CHO cells assessed as induction of beta-arrestin recruitment at 10 uM after 90 mins by beta-galactosidase reporter gene assay; assay type: cell-based
Summary of the method: (§3)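 PathHunter enzyme-fragment complementation in CHO cells stably expressing β-arrestin-EA and tagged human GPR35, seeded at 20000 cells/well the day before. DMSO dilutions were further diluted 1:10 (final DMSO ≤1%). Cells were incubated 90 min, then detection reagent was added and luminescence read after 60 min.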

[4] = target: T2, G-protein coupled receptor 55 (Homo sapiens, UniProt Q9Y2T6); assay: Agonist activity at human GPR55 expressed in CHO cells assessed as induction of beta-arrestin recruitment at 10 uM after 90 mins by beta-galactosidase reporter gene assay relative to lysophosphotidylinositol; assay type: functional, cell-based
Summary of the method: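 Human GPR55 PathHunter CHO cells, 20000 cells/well seeded the day before, received test compound at 10 µM (final DMSO ≤1%) for 90 min. Detection reagent was then added and luminescence read after 60 min. Signal was normalized to that of 1 µM LPI.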

[5] = target: T2, G-protein coupled receptor 55; assay: Antagonist activity at human GPR55 expressed in CHO cells assessed as inhibition of lysophosphotidylinositol-induced beta-arrestin recruitment at 10 uM preincubated for 30 mins followed by lysophosphotidylinositol induction by beta-galactosidase reporter gene assay relative to control; assay type: functional, cell-based
Summary of the method: (§4)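 Human GPR55 PathHunter CHO cells were preincubated 30 min with compound, then stimulated with LPI (final 1 µM). After 90 min, detection reagent was added and luminescence read 60 min later. Screening was at 10 µM; full concentration-inhibition curves were run for selected compounds to give IC50.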

[6] = target: G-protein coupled receptor 35 (Mus musculus, UniProt Q9ES90); assay: Agonist activity at mouse GPR35 expressed in CHO cells assessed as induction of beta-arrestin recruitment after 90 mins by beta-galactosidase reporter gene assay; assay type: cell-based; summary of the method: as §2
[7] = target: T1, G-protein coupled receptor 35; assay: Agonist activity at human GPR35 expressed in CHO cells assessed as induction of beta-arrestin recruitment after 90 mins by beta-galactosidase reporter gene assay; assay type: cell-based; summary of the method: as §3
[8] = target: G-protein coupled receptor 35 (Mus musculus) (UniProt Q9ES90); assay: Agonist activity at mouse GPR35 expressed in CHO cells assessed as induction of beta-arrestin recruitment at 10 uM after 90 mins by beta-galactosidase reporter gene assay relative to zaprinast; assay type: cell-based; summary of the method: as §2
[9] = target: T1, G-protein coupled receptor 35; assay: Agonist activity at human GPR35 expressed in CHO cells assessed as induction of beta-arrestin recruitment at 10 uM after 90 mins by beta-galactosidase reporter gene assay relative to zaprinast; assay type: cell-based; summary of the method: as §3
[10] = target: Neuronal acetylcholine receptor subunit alpha-7 (Homo sapiens, UniProt P36544); assay: Inhibition of alpha7 nAChR (unknown origin)
[11] = target: Glutamate [NMDA] receptor; assay: Inhibition of NMDA receptor (unknown origin); design: species or system Homo sapiens
[12] = target: GABA-A receptor; agonist GABA site; assay: Inhibition of GABAA receptor (unknown origin); assay type: protein-complex assay, Homo sapiens
[13] = Inhibition of AMPA receptor (unknown origin); design: species or system Homo sapiens
[14] = target: G protein-coupled receptor GPR35 (Rattus norvegicus, UniProt Q33BM1); assay: Agonist activity at rat GPR35 expressed in CHO cells assessed as induction of beta-arrestin recruitment after 90 mins by beta-galactosidase reporter gene assay; assay type: cell-based; summary of the method: as §1
[15] = target: T3, Aryl hydrocarbon receptor (Homo sapiens, UniProt P35869); assay: Activation of AHR (unknown origin)
T3 sequence (P35869 whole entry): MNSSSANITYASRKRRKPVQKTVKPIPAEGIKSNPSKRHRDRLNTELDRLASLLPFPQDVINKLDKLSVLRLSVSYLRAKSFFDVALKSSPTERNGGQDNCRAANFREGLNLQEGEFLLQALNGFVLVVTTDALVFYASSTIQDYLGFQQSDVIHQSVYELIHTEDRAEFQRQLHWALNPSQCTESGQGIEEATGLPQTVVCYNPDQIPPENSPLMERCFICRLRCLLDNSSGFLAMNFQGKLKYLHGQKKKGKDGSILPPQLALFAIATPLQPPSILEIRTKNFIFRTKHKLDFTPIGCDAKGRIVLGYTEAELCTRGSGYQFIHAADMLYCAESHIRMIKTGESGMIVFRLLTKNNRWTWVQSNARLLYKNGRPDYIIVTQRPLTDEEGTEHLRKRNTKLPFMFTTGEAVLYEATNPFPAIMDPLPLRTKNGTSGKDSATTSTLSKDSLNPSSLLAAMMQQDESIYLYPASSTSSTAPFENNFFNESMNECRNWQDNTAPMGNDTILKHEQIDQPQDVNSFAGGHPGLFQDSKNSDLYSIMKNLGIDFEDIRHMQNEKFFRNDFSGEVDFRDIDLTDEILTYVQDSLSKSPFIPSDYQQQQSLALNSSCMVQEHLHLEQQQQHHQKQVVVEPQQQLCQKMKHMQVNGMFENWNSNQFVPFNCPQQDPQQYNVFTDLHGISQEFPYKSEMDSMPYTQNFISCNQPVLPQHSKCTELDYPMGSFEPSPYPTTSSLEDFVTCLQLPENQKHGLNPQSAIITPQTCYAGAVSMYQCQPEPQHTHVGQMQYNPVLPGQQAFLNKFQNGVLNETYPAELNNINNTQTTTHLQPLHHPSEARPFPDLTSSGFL

[16] = target: T1, G-protein coupled receptor 35; assay: Agonist activity at human GPR35b expressed in CHO cells assessed as induction of beta-arrestin recruitment after 90 mins by beta-galactosidase reporter gene assay; assay type: cell-based
Summary of the method: (§5)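 CHO β-arrestin-EA parental line transfected with human GPR35b, seeded at 20000 cells/well the day before. Compounds in DMSO were diluted 1:10 in medium or PBS (final DMSO ≤1%). After 90 min of incubation, detection reagent was added and luminescence measured 60 min later. Screening was at 10 µM.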

[17] = target: T1, G-protein coupled receptor 35; assay: Agonist activity at human GPR35b expressed in CHO cells assessed as induction of beta-arrestin recruitment at 10 uM after 90 mins by beta-galactosidase reporter gene assay relative to zaprinast; assay type: cell-based; summary of the method: as §5
[18] = target: G protein-coupled receptor GPR35 (Rattus norvegicus) (UniProt Q33BM1); assay: Agonist activity at rat GPR35 expressed in CHO cells assessed as induction of beta-arrestin recruitment at 10 uM after 90 mins by beta-galactosidase reporter gene assay relative to zaprinast; assay type: cell-based; summary of the method: as §1
[19] = organism: Homo sapiens; assay: Selectivity ratio of IC50 for human GPR55 to EC50 for human GPR35
[20] = target: T2, G-protein coupled receptor 55; assay: Antagonist activity at human GPR55 expressed in CHO cells assessed as inhibition of lysophosphotidylinositol-induced beta-arrestin recruitment preincubated for 30 mins followed by lysophosphotidylinositol induction by beta-galactosidase reporter gene assay; assay type: functional, cell-based; summary of the method: as §4

T1 sequence (Q9HC97 whole entry, the tested form may be a part): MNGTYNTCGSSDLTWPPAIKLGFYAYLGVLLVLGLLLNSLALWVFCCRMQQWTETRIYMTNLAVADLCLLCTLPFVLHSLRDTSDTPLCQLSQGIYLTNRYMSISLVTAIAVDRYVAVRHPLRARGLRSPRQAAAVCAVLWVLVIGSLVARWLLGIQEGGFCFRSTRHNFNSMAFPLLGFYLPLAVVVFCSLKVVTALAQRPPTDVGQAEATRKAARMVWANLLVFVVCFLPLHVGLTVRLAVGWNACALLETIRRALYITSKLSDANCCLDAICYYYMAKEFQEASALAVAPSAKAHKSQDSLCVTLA
G-protein coupled receptor 35 (Mus musculus), sequence (Q9ES90 whole entry): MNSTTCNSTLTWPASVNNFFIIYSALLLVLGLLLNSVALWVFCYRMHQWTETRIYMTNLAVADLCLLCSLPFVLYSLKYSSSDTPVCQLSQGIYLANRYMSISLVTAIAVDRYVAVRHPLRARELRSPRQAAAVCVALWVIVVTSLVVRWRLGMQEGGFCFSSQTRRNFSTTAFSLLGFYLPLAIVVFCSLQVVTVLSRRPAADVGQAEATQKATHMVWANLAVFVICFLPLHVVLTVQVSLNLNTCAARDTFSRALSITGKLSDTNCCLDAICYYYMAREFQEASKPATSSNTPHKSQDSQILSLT
T2 sequence (Q9Y2T6 whole entry): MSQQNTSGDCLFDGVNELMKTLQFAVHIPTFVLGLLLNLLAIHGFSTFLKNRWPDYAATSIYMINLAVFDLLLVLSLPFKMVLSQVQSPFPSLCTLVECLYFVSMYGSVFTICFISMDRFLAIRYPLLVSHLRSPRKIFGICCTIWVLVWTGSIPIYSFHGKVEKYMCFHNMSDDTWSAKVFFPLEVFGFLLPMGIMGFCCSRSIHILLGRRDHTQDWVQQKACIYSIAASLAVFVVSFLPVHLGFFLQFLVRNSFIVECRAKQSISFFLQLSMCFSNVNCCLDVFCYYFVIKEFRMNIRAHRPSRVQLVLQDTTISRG
G protein-coupled receptor GPR35 (Rattus norvegicus), sequence (Q33BM1 as listed by the source): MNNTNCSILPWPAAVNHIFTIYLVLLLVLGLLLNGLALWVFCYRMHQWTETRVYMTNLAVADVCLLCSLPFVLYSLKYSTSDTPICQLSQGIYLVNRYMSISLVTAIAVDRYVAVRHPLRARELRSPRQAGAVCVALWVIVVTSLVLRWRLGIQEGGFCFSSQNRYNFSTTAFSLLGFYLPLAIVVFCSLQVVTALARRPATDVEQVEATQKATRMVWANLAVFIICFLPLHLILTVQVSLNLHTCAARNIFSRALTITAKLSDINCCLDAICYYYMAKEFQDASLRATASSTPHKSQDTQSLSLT
G protein-coupled receptor GPR35, sequence (Q33BM1 whole entry): as the sequence (Q33BM1 as listed by the source) above
G-protein coupled receptor 35 (Mus musculus, UniProt Q9ES90), sequence (Q9ES90 whole entry): as the sequence (Q9ES90 whole entry) above
Neuronal acetylcholine receptor subunit alpha-7, sequence (P36544 whole entry): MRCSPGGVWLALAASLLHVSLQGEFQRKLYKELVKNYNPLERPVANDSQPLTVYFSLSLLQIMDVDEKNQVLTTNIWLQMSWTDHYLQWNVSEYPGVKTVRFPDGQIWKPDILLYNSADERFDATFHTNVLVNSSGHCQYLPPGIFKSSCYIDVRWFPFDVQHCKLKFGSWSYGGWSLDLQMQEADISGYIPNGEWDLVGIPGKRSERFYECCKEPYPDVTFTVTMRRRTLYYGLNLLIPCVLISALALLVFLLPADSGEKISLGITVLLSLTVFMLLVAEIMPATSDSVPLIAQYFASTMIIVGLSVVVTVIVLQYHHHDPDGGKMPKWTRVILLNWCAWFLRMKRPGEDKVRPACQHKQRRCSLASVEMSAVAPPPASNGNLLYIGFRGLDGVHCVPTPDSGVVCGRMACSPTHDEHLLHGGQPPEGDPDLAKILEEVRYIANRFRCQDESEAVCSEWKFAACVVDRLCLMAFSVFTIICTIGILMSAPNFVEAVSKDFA

Row | Structure (SMILES) | Activity [1] [%] | Activity [2] [%] | Activity [3] [%] | Activity [4] [%] | inhibition [5] [%] | EC50 [6] [µM] | EC50 [7] [µM] | Emax [8] [%] | Emax [9] [%] | IC50 [10] [µM] | IC50 [11] [µM] | IC50 [12] [µM] | IC50 [13] [µM] | EC50 [14] [µM] | EC50 [15] [µM] | EC50 [16] [µM] | Emax [17] [%] | Emax [18] [%] | Ratio IC50/EC50 [19] | IC50 [20] [µM]
1 | Nc1cccc2c(=O)cc(C(=O)O)oc12 | 40 | 4 | 2 | -11 | 19 | – | – | – | – | – | – | – | – | – | – | – | – | – | – | –
2 | O=C(Nc1cccc2c(=O)cc(C(=O)O)oc12)c1ccc2ccccc2n1 | 41 | – | – | -6 | 31 | 3.59 | 1.34 | 65 | 81 | – | – | – | – | – | – | – | – | – | – | –
3 | O=C(O)c1cc(=O)c2ccccc2[nH]1 [TRANSTORINE] | – | – | – | – | – | – | 217 | – | – | 7 | 15 | 2900 | 10 | 66 | 0.3 | – | – | – | – | –
4 | COc1ccc(C(=O)Nc2cccc3c(=O)cc(C(=O)O)oc23)cc1 | – | – | – | 0 | -3 | 5.03 | 0.346 | 66 | 104 | – | – | – | – | 2.16 | – | 0.472 | 115 | 85 | – | –
5 | COc1ccc(C(=O)Nc2cc(Br)cc3c(=O)cc(C(=O)O)oc23)c(Cl)c1 | – | 35 | – | 10 | – | – | 0.0111 | – | 120 | – | – | – | – | 4.17 | – | 0.0147 | 129 | 81 | > 1700 | 21.7
6 | O=C(Nc1cccc2c(=O)cc(C(=O)O)oc12)c1ccc(OCC2CC2)cc1 | 48 | 13 | 10 | -5 | 24 | – | – | – | – | – | – | – | – | – | – | – | – | – | – | –
7 | COc1ccc(C(=O)Nc2cc(Br)cc3c(=O)cc(C(=O)O)oc23)nc1 | – | 27 | – | 4 | – | – | 0.144 | – | 115 | – | – | – | – | 1.54 | – | – | – | 68 | – | 8.92
